For one assay, the system named is Pseudomonas aeruginosa. Briefly: Antimicrobial activity against Pseudomonas aeruginosa UFPEDA 39 at 30 ug/disk after 24 hrs by disk diffusion method. It is filed as functional. Conditions: UFPEDA 39, 24 h, read-out: IZ. On the technique in general: Agar diffusion results depend on both activity and mobility in agar.
A further assay relates to Escherichia coli. Briefly: Antimicrobial activity against Escherichia coli UFPEDA 224 at 30 ug/disk after 24 hrs by disk diffusion method. It is filed as functional. The settings on record: UFPEDA 224, 24 h, read-out: IZ.
For the next assay, the system named is Serratia marcescens. The assay is described as follows: Antimicrobial activity against Serratia marcescens UFPEDA 398 at 30 ug/disk after 24 hrs by disk diffusion method. In kind it is functional. The settings on record: UFPEDA 398, 24 h, read-out: IZ.
In assay [1] the test system is Mycolicibacterium smegmatis. The assay is described as follows: Antimicrobial activity against Mycobacterium smegmatis UFPEDA 71 at 30 ug/disk after 24 hrs by disk diffusion method. In kind it is functional. The settings on record: UFPEDA 71, 24 h, read-out: IZ.
For assay [2], the system named is Candida albicans. The assay is described as follows: Antimicrobial activity against Candida albicans UFPEDA 1007 at 25 ug/disk after 48 hrs by disk diffusion method. The settings on record: UFPEDA 1007, 48 h, read-out: IZ. It is filed as functional. The gist of the method: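 Preliminary screen: 6 mm paper disks bearing the agent placed on agar plates inoculated with a standardized microbial suspension. Negative control was DMSO-only disks. Inhibition zones are means of n = 3; no zone or a mean zone below 7 mm was scored as no sensitivity.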

For assay [3], the system named is Candida albicans. The assay is described as follows: Antimicrobial activity against Candida albicans UFPEDA 1007 after 48 hrs by twofold serial dilution technique. The settings on record: UFPEDA 1007, 48 h. It is filed as functional. The gist of the method:
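MIC was determined by twofold serial dilution. Bacteria were tested in plates at 10⁵ CFU/plate and read after 20 h. C. albicans was tested in tubes at 10³ CFU/tube and read after 48 h. All incubations were at 35 °C. Medium plus DMSO served as the negative control.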

A further assay deals with NCI-H292. The assay is described as follows: Cytotoxicity against human NCI-H292 cells after 72 hrs by MTT assay. It is filed as functional, cell-based. Conditions: NCI-H292, 72 h. The gist of the method:
(§1)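 MTT antiproliferative assay. Cells were diluted to 10⁵ cells/mL in 96-well plates and preincubated for 24 h at 37 °C in humid 5% CO₂. Compounds or vincristine (reference) were then added. Formazan was dissolved and OD read at 540 nm, compared with medium-only control cells. Run in triplicate.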

For another assay, the system named is HEp-2. The assay is described as follows: Cytotoxicity against human Hep2 cells after 72 hrs by MTT assay. Conditions: HEp-2, 72 h. It is filed as functional, cell-based. The gist of the method:
as §1
Background: Tetrazolium dyes change colour on reduction, which living cells bring about.

Converted amounts (≈) assume the structure as drawn.

Consider `NC[C@H]1O[C@H](O[C@H]2[C@H](O)[C@@H](O[C@H]3O[C@H](CO)[C@@H](O)[C@H](N)[C@H]3O)[C@H](N)C[C@@H]2N)[C@H](O)[C@@H](O)[C@@H]1O` [KANAMYCIN], for which the zone of inhibition at 30 µg/disc in the assay with Pseudomonas aeruginosa turned out to be 20 mm; in the assay with Escherichia coli, 15 mm; in the assay with Serratia marcescens it was 45 mm; in assay [1], 40 mm.
On to `CC(=O)N1CCN(c2ccc(OCC3COC(Cn4ccnc4)(c4ccc(Cl)cc4Cl)O3)cc2)CC1` (stereo not drawn) [KETOCONAZOLE], for which the zone of inhibition at 25 µg/disc with Candida albicans [2] was 28 mm. In the assay with Candida albicans [3], the MIC is not above 1 µg/mL.
For the compound `CC[C@]1(O)C[C@H]2CN(CCc3c([nH]c4ccccc34)[C@@](C(=O)OC)(c3cc4c(cc3OC)N(C=O)[C@H]3[C@@](O)(C(=O)OC)[C@H](OC(C)=O)[C@]5(CC)C=CCN6CC[C@]43[C@@H]65)C2)C1` [VINCRISTINE], the IC50 in the assay on NCI-H292 was 0.04 µg/mL (≈ 0.0485 µM); in the assay on HEp-2, 0.003 µg/mL (≈ 0.00364 µM).

A word on the MIC: it is the lowest concentration that inhibits growth of the organism. A high value points to a less susceptible organism. As a reminder, the IC50 is the concentration needed to halve the response being measured. A lower IC50 goes with higher potency.

For the origin of these results see ChEMBL document CHEMBL1158358, “Synthesis, antimicrobial and cytotoxic activities of some 5-arylidene-4-thioxo-thiazolidine-2-ones” (Eur J Med Chem, 2009).
